The values that follow come from the RNAGym collection of RNA variant scans (doi:10.1126/science.aae0568).

B1: tRNA (parent)
chain: GUUCCGUUGGCGUAAUGGUAACGCGUCUCCCUCCUAAGGAGAAGACUGCGGGUUCGAGUCCCGUACGGAACG

This sample holds only a part of the variants without activity.

Variants of B1 are the subject of this data set. As to the kind of experiment: yeast fitness relative to wild type (ratio to wild type); higher = fitter; tRNA-Arg(CCU), competitive growth, 37 C, YPD. The procedure, abridged:
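A pool of Saccharomyces cerevisiae strains, each with a tRNA-Arg(CCU) gene variant at the native genomic locus, was competed in YPD at 37°C for 24 hours across six parallel replicates. The variants had been chemically synthesised at a 3% per-site mutation rate over 69 sites, and gene amplicons before and after competition were read by 100-nucleotide paired-end sequencing. Darwinian fitness relative to wild type rested on changes in genotype frequencies. Genotypes required ≥ 100 starting reads, and estimates < 0.5 were set to 0.5.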
Regarding G10C C55A, the yeast fitness is 0.568.

As to U8G G51A A65C C66U, the yeast fitness was at most 0.5.

Consider U8C G23C C29G, for which the yeast fitness is at most 0.5.

For the variant A14U U26C, the yeast fitness came out at 0.698.

Turning to C11G C34G C55G, the yeast fitness was at most 0.5.

Consider C4U G9A C24G A37C G41A A57U, for which the yeast fitness is at most 0.5.

Consider G18C C24G A70G, for which the yeast fitness was at most 0.5.

For U3C C31U G63A, the yeast fitness was 0.771.

Regarding C24U C34G C62U, the yeast fitness was 0.584.

For U19G, the yeast fitness was found to be 0.975.

As to C5A A42U, the yeast fitness was determined as 0.767.

For A20C A42U A45G, the yeast fitness came to 0.77.

Consider U13C C33G G56C, for which the yeast fitness was at most 0.5.

With A42C A57G C61U, the yeast fitness is at most 0.5.

Take C4G G17A A57G: the yeast fitness was at most 0.5.

With A43C C55U G67C, the yeast fitness turned out to be 0.556.

Take A21G G67U: the yeast fitness turned out to be 0.87.

Regarding G41C A42G G51A G68C, the yeast fitness was at most 0.5.

U2C U19C: the yeast fitness came out at 0.897.

Turning to C22G U32C, the yeast fitness worked out at 1.

Turning to C5U A20C G68C, the yeast fitness amounted to 0.542.

For the variant U2A C27G A37C C55U C62G C66G, the yeast fitness is at most 0.5.

On to U28A C49A A65C, for which the yeast fitness came to 0.528.

For C11G C27G C30G A70C, the yeast fitness stood at 0.689.

C31G G48C G58A: the yeast fitness is 0.821.

For the variant A15G A37U C55U, the yeast fitness came out at 0.556.

With G17A U19A C30U A37U G67A, the yeast fitness was at most 0.5.

In the case of G6A G50A, the yeast fitness was found to be 0.841.

With U16G A65C, the yeast fitness was determined as 0.932.

On to U8C G17A A40U G48A, for which the yeast fitness was at most 0.5.

Take G23C C31A C49A: the yeast fitness turned out to be 0.758.

Turning to U3G C5U G6A A65U, the yeast fitness was at most 0.5.

Consider C5A C30A A36U G41C G51C, for which the yeast fitness was found to be 0.65.

Take G6C A14C A21C A42G A70G: the yeast fitness is at most 0.5.

As to C4U C22G U35C, the yeast fitness is 0.641.

With C11G U32C G48A C60G, the yeast fitness was at most 0.5.

Take U8A G25A C33G A42G G50A: the yeast fitness was at most 0.5.

Regarding C4A C5G A20C A40U, the yeast fitness was determined as 0.5.

Regarding C4G A14U C46U C60U A65C, the yeast fitness was at most 0.5.

For the variant C24A C30U A45G A57U C62U, the yeast fitness was 0.614.

Take C5A C30U U54A: the yeast fitness turned out to be 0.537.

For U2G A15G G17A C29G A40U C61U C66U, the yeast fitness is at most 0.5.

Turning to C11G A70G, the yeast fitness was 0.581.

Turning to C24G U47G, the yeast fitness is at most 0.5.

For C49A U54A, the yeast fitness was determined as 0.538.

For U26A C46U, the yeast fitness was 0.874.

For the variant C5U G67C, the yeast fitness came out at 0.913.

Consider G12A A21U A69C, for which the yeast fitness is at most 0.5.

As to C49G G50A, the yeast fitness stood at 0.667.

For the variant U7G G39A C55U U59G G68C, the yeast fitness is at most 0.5.

Turning to C24G G44C C66U, the yeast fitness is at most 0.5.

Take U32G A40U U64G: the yeast fitness was 0.543.

With U19C A20U G56A, the yeast fitness was determined as 0.724.

Take C34G A40C C62U A69U: the yeast fitness came to 0.573.

Turning to C34G G52A A69C, the yeast fitness is 0.645.

With U47C C55U G68C, the yeast fitness was 0.517.

With C49U C66U, the yeast fitness came to 0.968.

Take U26A C31G C62U: the yeast fitness is 0.647.

In the case of C5G A14G C33A G56A C61A, the yeast fitness was determined as 0.583.

In the case of C29G G48C, the yeast fitness was determined as 0.563.

Turning to U3G A20G A45G, the yeast fitness turned out to be 0.75.

Turning to C29G C49U G68A, the yeast fitness was at most 0.5.

Turning to C4U U13G A36U, the yeast fitness was determined as 0.655.

A15U G25C A57G: the yeast fitness was at most 0.5.

With C11U G52A A69C, the yeast fitness came to 0.865.

Consider A15U A57C A65U A69C, for which the yeast fitness was at most 0.5.

With C31U A40G U54C A70U, the yeast fitness was 0.527.

Consider C5A A21G C24U A45U A57U, for which the yeast fitness worked out at 0.603.

Turning to C5G U13A C31G G50A G67A, the yeast fitness was at most 0.5.

For A14C A15U C27U U32C U35G, the yeast fitness came to 0.584.

As for G6A U13A G58C C60U C66G, the yeast fitness is at most 0.5.

In the case of A15C A42C G48A G50C, the yeast fitness amounted to 0.587.

As for G12C G17C C22A U32A C34A A65C, the yeast fitness is at most 0.5.

For G38C A65C C66U, the yeast fitness is at most 0.5.

As for G6A G12A U13C U16A U19G G23A G58A G68A, the yeast fitness is at most 0.5.

As to C27A A36C A42U U64G, the yeast fitness was at most 0.5.

Turning to G17A A69U, the yeast fitness was 0.809.

Turning to A20C A21U C27G U35G, the yeast fitness stood at 0.521.

On to G9C G58A, for which the yeast fitness worked out at 0.869.

For the variant C4A U7C A15G C30A A57C, the yeast fitness is at most 0.5.

Regarding C33A A43G A45C, the yeast fitness is at most 0.5.

On to C4U U59C, for which the yeast fitness turned out to be 0.853.

As to C5U G17A A20G C55A G67A A70G, the yeast fitness was at most 0.5.

Turning to C11G A42U A43C C55A C66U, the yeast fitness was at most 0.5.

On to G58C A69C, for which the yeast fitness came to 1.02.

Regarding G18C C60G A70C, the yeast fitness is at most 0.5.

As to A37G G44C A57U G67U A69C, the yeast fitness was at most 0.5.

Consider G9C G68C A69C, for which the yeast fitness is at most 0.5.

In the case of U2G C31G U35A A45U, the yeast fitness is at most 0.5.

Turning to U53A C61G, the yeast fitness is at most 0.5.

For U3C U19A G58C C62G A70U, the yeast fitness was at most 0.5.

Consider C5G A20C C31G A37U, for which the yeast fitness came out at 0.617.

For the variant A14G G41A, the yeast fitness came to 0.981.

Regarding G18A U26G C55U C60G, the yeast fitness came to 0.512.

For the variant U2C C5A A65U, the yeast fitness is 0.668.

Consider U3A U8C, for which the yeast fitness was 0.925.

In the case of C22U U32C C55A, the yeast fitness was at most 0.5.

For the variant C5U A14G C22U, the yeast fitness was at most 0.5.

For C31U G50C, the yeast fitness was found to be 0.955.

Take C11A A21U G41A: the yeast fitness is at most 0.5.

On to C11A U28G C34U, for which the yeast fitness is at most 0.5.

Take U13A A14C C22A G48C: the yeast fitness was found to be 0.546.

Regarding A36G A42G C46G G68C, the yeast fitness was at most 0.5.

On to C29U U32C C46A, for which the yeast fitness came out at 0.521.

With C31G A65U G67C, the yeast fitness amounted to 0.567.

As for G6C U8C, the yeast fitness was 0.662.

In the case of U8A G12A C33U A37G C62A, the yeast fitness was at most 0.5.

In the case of C4U C22U G25A C31U C60G A70G, the yeast fitness is at most 0.5.

As to C31A C34G A42G A45U, the yeast fitness was at most 0.5.

Consider A21C A43C A57C, for which the yeast fitness is at most 0.5.

For U19C A37C, the yeast fitness worked out at 0.658.

As to C49U C60A, the yeast fitness amounted to 0.668.

A15U G23C U28G U32C A36U G38A C55A: the yeast fitness amounted to 0.689.

As for C62U A65G, the yeast fitness was 0.886.

Regarding C24A G41C G48A, the yeast fitness was 0.625.

In the case of U2C U3C C5U C34U, the yeast fitness was at most 0.5.

C5U G10A A20C G41A C46G G48A U54C C55U A70C: the yeast fitness was 0.647.

With U2C C11U A21C U26C A57U, the yeast fitness was at most 0.5.

For C30G U35A C46U G51A G56A, the yeast fitness was at most 0.5.

With C22U C49G U53A A65G, the yeast fitness was at most 0.5.

On to A21U C30G A70U, for which the yeast fitness is 0.677.

As to A40C A42G G56C, the yeast fitness came to 0.588.

Take C11U C29U G48A: the yeast fitness came to 0.621.

For C4U U47A, the yeast fitness was found to be 0.86.

As to G17C C46G A57U G63A, the yeast fitness is at most 0.5.

For the variant G6A C11U G68C, the yeast fitness amounted to 0.54.

Consider G50A G56C G63A, for which the yeast fitness is 0.561.

On to C5G C27U U54C, for which the yeast fitness was 0.747.

Regarding U3C U13A A45C G48A, the yeast fitness stood at 0.604.

C11U G17U A40U A42U C49G G51A C66A G68C: the yeast fitness is at most 0.5.

Consider A14G A20C C66U, for which the yeast fitness was 0.665.

Regarding A15G U19A U28A G63A, the yeast fitness was at most 0.5.

For the variant U3G U13C A14U C29A A69C, the yeast fitness was 0.562.

As for U3C A14C A40U, the yeast fitness is at most 0.5.

For A15G A20U C22U G38C, the yeast fitness is at most 0.5.

Take G6C G17A A36C C62G: the yeast fitness came out at 0.536.

With U3C C22G C61U A65U, the yeast fitness amounted to 0.596.

As to U26C G67A, the yeast fitness worked out at 0.762.

With U8C C24U, the yeast fitness stood at 0.945.

For the variant U32C C46U G51C C62U, the yeast fitness is at most 0.5.

For G10C C24G C49G, the yeast fitness is at most 0.5.

U7C C27U G48A C55A G63A: the yeast fitness was at most 0.5.

With A45G C60A C62A, the yeast fitness came out at 0.57.

For the variant C5A A45U, the yeast fitness turned out to be 0.877.

For the variant C22U G41A G50A C55G, the yeast fitness was at most 0.5.

Consider A21U C24A C27A U32C U64A, for which the yeast fitness was at most 0.5.

For the variant U13A A14C C22A G48C G67U, the yeast fitness is at most 0.5.

With U2A C11G C49A C60U G68C, the yeast fitness is 0.608.

Consider U16C C60U, for which the yeast fitness turned out to be 0.79.

Turning to A36U C49A A69U, the yeast fitness is 0.565.

For G48C U64A, the yeast fitness is 0.946.

In the case of A36G, the yeast fitness is 0.993.

With U26A G44C C62U, the yeast fitness was 0.622.

Consider G18A C22A C61A A65G, for which the yeast fitness is at most 0.5.

Regarding C5U C31U A57C G58A A69G, the yeast fitness was at most 0.5.

On to U3G U8A G18C G50C, for which the yeast fitness is at most 0.5.

In the case of G6A C22U C27G A36G A43G, the yeast fitness is at most 0.5.

On to U13A G23A U35G U59C, for which the yeast fitness was found to be 0.528.

Take G48A A57U A65U C66A: the yeast fitness is at most 0.5.

Turning to C22A U35A A70U, the yeast fitness is at most 0.5.

Turning to U35C A36G G58A G67A, the yeast fitness is at most 0.5.

Consider C5A C24U G67U A69C, for which the yeast fitness was 0.517.

G10A A36C A37G C49A: the yeast fitness was at most 0.5.

For C5G G50C G51C G56A, the yeast fitness was at most 0.5.

On to A14U U19A G23C C29A C66A, for which the yeast fitness amounted to 0.549.

C24G C33G A36C A37C A42C C60U G67U: the yeast fitness is at most 0.5.

For A14G U35C, the yeast fitness worked out at 0.635.
